Data: ChEMBL document CHEMBL4513216, “Probing the Open Global Health Chemical Diversity Library for Multistage-Active Starting Points for Next-Generation Antimalarials” (ACS Infect Dis, 2020)

assay: Toxicity liver stage against HepG2, at 10uM; assay type: cell-based; design: test concentration 10 uM, cell line HepG2-A16-CD81EGFP; conditions: human, HepG2-A16-CD81EGFP cells; read-out: INHIBITION
In short: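 Uninfected HepG2-A16-CD81EGFP cells, 3 × 10^3 per well, 1536-well, plated on prespotted compound at 10 μM final, parasite-free screening media added to match infected plates; puromycin 10 μM positive, DMSO 0.5% negative; run in parallel with 48 h PbLuc assay at 37 °C, 5% CO2; viability by CellTiter-Glo luminescence, normalized to controls.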

SMILES	cytotoxicity at 10 µM
COC(=O)COn1c(SC(C)C)nc2ccccc2c1=O	-6.17%
COc1ccc(NC(=O)C2OC(c3cccs3)=NN2C(C)=O)cc1 (stereo not given)	-1.6%
CC(C)(Oc1ccc(C(N)=O)cc1)C(=O)N(CCC#N)CC1CCCO1 (stereo not given)	5.55%
COc1ccccc1CN1CC(O)CN(S(=O)(=O)C(C)C)CC1=O (stereo not given)	-12.4%
CCOC(=O)N1CC(=O)N(CCc2ccccc2)CC(O)C1 (stereo not given)	-4.73%
O=C(Cc1cnc(-c2c(Cl)cccc2Cl)s1)N1CCC2(CC1)OCCO2	-0.367%
CC(C)CNC(=O)Cc1cnc(-n2cccc2)s1	-3.66%
Cc1ccc(C(=O)NC2CC2)c(-n2cnnn2)c1C	-2.27%
O=C(CCc1nnc2ccccn2c1=O)NCc1ccco1	-7.51%
COc1cn(CC(=O)N2CCN(c3ccc(Cl)cc3)CC2)c(C)cc1=O	1.82%
O=C(CC1CSc2nccc(=O)n21)NCc1ccco1 (stereo not given)	-7.2%
CN1[C@H](CN2CCCC2)C[C@@H]2CN(C(=O)c3ccsc3)CC[C@@H]21	0.847%
CN(C)CCNC(=O)c1noc2c1CN(C(=O)N(C)C)CC2	10.6%
CS(=O)(=O)N1CCC2(CCCN(c3ncc(F)cn3)C2)C1 (stereo not given)	5.19%
c1cnc(OCc2nnc3n2CCN(Cc2ccco2)C3)nc1	-2.12%
c1cc(-c2nnn3c2COC(CNCC2CCOCC2)C3)ccn1 (stereo not given)	-23.8%
CS(=O)(=O)N1C[C@@H]2COC[C@@H](CC(=O)N3CCCCO3)[C@@H]2C1	10.6%
Cc1ccc(CSc2ncc(Br)c(C(=O)O)n2)cc1	-2.3%
CC(C)(C)NC(=O)c1nn(C2CCS(=O)(=O)C2)c2c1CCCC2 (stereo not given)	10.1%
CC1(C)OCC(CNC(=O)c2cnn(-c3ccc(Cl)cc3)c2N)O1 (stereo not given)	2.31%
CC(C)NC(=O)N1CCC2(CC(C(=O)NCc3cccnc3)=NO2)C1 (stereo not given)	-0.8%
COc1ccccc1C(=O)Nc1c(F)c(C(=O)N2CCCC2)nn1C	5.83%

SMILES	cytotoxicity at 10 µM
CCCN1CCN(C(=O)C(C)n2cc(Br)cn2)CC1 (stereo not given)	-18.8%
CN(C)CCn1nc(C2CCN(Cc3ccccc3)C2)c2cccnc21 (stereo not given)	-7.47%
Cc1cc(N(C)C)cc(C2CCN(S(=O)(=O)c3cccnc3)C2)n1 (stereo not given)	4.26%
Cc1ncc(-c2ccccn2)c(CCNC(=O)CCC2CCCO2)n1 (stereo not given)	11.7%
OC1(CNc2cccc(F)c2)CCNCC1	5.38%
CC(=O)NCCNC(=O)c1sccc1Br	4.2%
O=S(=O)(c1cncc(F)c1)N1CCSC2(CCCCC2)C1	9.48%
CCOc1nnc(CN2CCN(CCOC)C(CC)C2)s1 (stereo not given)	-5.73%
Cn1cccc(NC(=O)NCCOCc2ccccc2)c1=O	-37.8%
Cc1ccc(-c2noc(Cn3nc(C(N)=O)ccc3=O)n2)cc1	-1.6%
CC(NC(=O)NCC(C)(C)C(N)=O)c1nc(-c2ccccc2)cs1 (stereo not given)	12.7%
Cc1ccc(C2COCCN2C(=O)c2ccc(C)s2)o1 (stereo not given)	-3.9%
COCc1noc(C2(c3cccc(Cl)c3)CCOCC2)n1	-2.93%
COc1ccccc1C(=O)NS(=O)(=O)c1cncc(Br)c1	-6.05%
CC(C)NC(=O)Nc1ccc(CS(C)(=O)=O)cc1	1.69%
CCCc1noc(CCC(=O)N2CCCCC2Cn2cc(C)cn2)n1 (stereo not given)	-0.232%
Cn1cc(Br)cc1C(=O)NC1(C#N)CC1	21.8%
NS(=O)(=O)c1ccc(CNCC(=O)NCc2ccc(Cl)cc2Cl)cc1	-48.6%
COc1cc(NC2CCCNC2)cc(OC)c1 (stereo not given)	-9.57%
COc1ccc(CNC(C)c2cnc3cc(C)nn3c2C)cc1 (stereo not given)	-4.86%
Cc1ccc(CC2CCCN2CC(=O)NCc2ccccn2)cc1 (stereo not given)	6.46%
OCc1nnc2n1CCN(c1cnccn1)C2	5.59%

SMILES	cytotoxicity at 10 µM
CC(C)NC(=O)N1CC[C@H]2N(C)CC[C@@]2(C(=O)Nc2cccnc2)CC1	-109%
CS(=O)(=O)N1C[C@@H]2COC[C@]2(COCC(=O)N2CCCC2)C1	-114%
CN1CCN(S(=O)(=O)C2CC2)Cc2cccnc21	-108%
CC(C)N1Cc2c(C(=O)N3CCN(C)CC3)nn(C)c2C1	-104%
Cn1ccnc1CN1C[C@@H]2OCCN(c3ncccn3)[C@@H]2C1	-73%
CN(Cc1ccncc1)C1CC2(CCN(Cc3ccccn3)CC2)C1	-90.4%
CCOCC1CN(C(=O)N2CCCC2)Cc2cnn(CC)c21 (stereo not given)	-77.5%
CC1=N[C@@]2(CC[C@@H]3CN(C(=O)NCc4ccccc4C)C[C@@H]32)C(=O)N1	-74.9%
Cn1cc(CN2CCCC3(CCN3S(C)(=O)=O)C2)cn1 (stereo not given)	-68.4%
CCN1CCC2(COCc3cnc(-c4cccnc4)nc32)C1 (stereo not given)	4.04%
Cc1ncc(-c2ccnc(N3CCCCC3)n2)c(=O)[nH]1	7.53%
Cc1ccc(C(=O)O)cc1CNC(=O)CN1CC(C)(C)[C@@](C)(O)C1	-6.03%
O=C1OCC(CO)N1Cc1cccc(Cl)c1F (stereo not given)	0.739%
CCN(Cc1cn(C)nc1-c1ccc2c(c1)OCCO2)CC1CCCO1 (stereo not given)	2.85%
O=C(NC1CCCC1)N1C[C@H]2CN(c3ccncc3)C[C@@]2(C(=O)O)C1	11.3%
CCN(CC1CCCCO1)C(=O)CCNC(=O)c1ccccc1F (stereo not given)	-42.9%
c1cncc(-c2cccc(-c3ccn(CCN4CCCCC4)n3)c2)c1	2.54%
CCCc1ccc(C(=O)N2CCc3c(nc(C)nc3N(C)C)C2)cc1	-1.34%
Cn1nc(C2CC2)c2c1NC(=O)CC2c1cc(CN2CCCC2)cs1 (stereo not given)	-2.2%
c1cc2c(cc1OC[C@@H]1CCCN3CCCC[C@H]13)OCCO2	-2.48%
O=C(c1cccc(-n2cccn2)c1)N1CCOC(CCO)C1 (stereo not given)	0.0642%
CC(C)N1CCOC(CC(=O)N2CCCN(Cc3cccs3)CC2)C1 (stereo not given)	-12.2%

SMILES	cytotoxicity at 10 µM
Cc1nccn1CCC(=O)N1CCCN(c2ccccc2)CC1	-6.08%
Cc1nn(C)c2nc(NC(C)c3n[nH]c(=O)[nH]3)sc12 (stereo not given)	4.91%
CCN(CC)C(=O)c1ccc(Cl)c(NC(=O)c2csnn2)c1	7.3%
CNc1ncc(CN(C)C(=O)c2cccc(-n3cnnc3)c2)cn1	1.5%
CN(C)C(=O)CN1CC=C(c2cnn(Cc3ccccc3)c2)CC1	-6.12%
CCCc1nnc(C(=O)N(C)Cc2cnc3ccccn23)o1	-3.41%
OC1CN(Cc2cccc(N3CCOCC3)c2)Cc2ccccc21 (stereo not given)	-3.15%
CO[C@H]1C[C@@H](O)C12CCN(C(=O)CCSCc1ccc(F)cc1)CC2	-5.22%
CN(Cc1cccc(C(=O)Nc2ccnn2C)c1)CC1(C)COC1	-5.84%
CCS(=O)(=O)c1ncc(CN(C)Cc2ccccc2OC)n1CCOC	-2.23%
COc1ccc(OC2CCN(C(=O)CCc3nc(Cl)n[nH]3)CC2)cc1	4.47%
O=C(CCN1CCCCO1)N1CC[C@H](O)[C@@H](O)C1	-1.77%
Cc1nn(C)cc1C(=O)N1CCCC(c2nccn2Cc2cscn2)C1 (stereo not given)	-4.32%
COCCn1ccnc1CN1CCc2[nH]cnc2C1c1cccc(O)c1 (stereo not given)	-2%
O[C@H]1[C@H](NCCc2ccccn2)c2ccccc2C12CCNCC2	13.7%
Cc1ccnc(NC(=O)C(C)Cn2cncn2)c1 (stereo not given)	0.298%
CNS(=O)(=O)CCNC(=O)[C@@]12CNC[C@@H]1CN(C1CCCC1)C2	1.3%
CCOc1ccc(C(=O)N2CCCC2Cn2cc(C)cn2)cn1 (stereo not given)	-20.2%
Cc1ccc(CC(=O)N2CCN(CC(O)C(C)(C)C)CC2)cn1 (stereo not given)	-4.51%
CCOCC(O)CN1CCN(C(=O)c2ccc(OC)cc2F)CC1 (stereo not given)	-11.9%
Cc1nnc2n1CCN(Cc1csc(-c3ccc(F)cc3)n1)C2	-6.78%
NC(=O)c1cc(C2CCCN(CCc3ccccn3)C2)n[nH]1 (stereo not given)	-8.44%

SMILES	cytotoxicity at 10 µM
COc1ccc(OCCCN2CCOC(Cn3cccn3)C2)cc1 (stereo not given)	5.34%
CN(CCNC(=O)Nc1ccncc1)C1CCCCC1	-0.39%
Cc1cc(CN(C)C(=O)NC2CCS(=O)(=O)C2)no1 (stereo not given)	-1.61%
Cc1nc(NC2CCCCC2)cc(C2CCCNC2)n1 (stereo not given)	-30.3%
COCCN1CCc2c(cnc(-c3ccoc3)c2C(=O)O)C1	0.908%
CCC(CC)C(=O)N1CCC2(C1)CN(c1ccccc1)C(=O)CN2C (stereo not given)	3.5%
CCN1CCOCC12CCN(C(=O)Cc1ccccc1)CC2	-75.3%
CCS(=O)(=O)NC[C@]12COC[C@H]1CN(Cc1sccc1C)C2	-75.2%
CNC(=O)[C@H]1C[C@@H]2CN(Cc3csc(C)n3)C[C@@H]2N1S(C)(=O)=O	-3.78%
Cc1ccc(C(=O)N2CCC3(CC2)CCN(CCN(C)C)C3=O)cn1	5.36%
CN(Cc1cccnc1)Cc1cn2c(n1)CN(C1CCOC1)CC2 (stereo not given)	6.2%
CC(C)c1cc(C(=O)N2CCOC3(CCNCC3)C2)no1	3.65%
O=C(NCc1ccccn1)[C@H]1COC[C@H]2CN(C3CCCC3)C[C@H]21	-73.6%
Cc1ccc(C(=O)N2Cc3c(CN4CCCCC4)nn(C)c3C2)o1	-1.94%
CC(=O)N1CCCCC12CCCN(Cc1ccco1)C2 (stereo not given)	4.59%
CN(C)C[C@]12COC[C@H]1CN(Cc1ccc3c(c1)OCO3)C2	-123%
O=C1COC2(CCN(C(=O)c3ccco3)CC2)CN1Cc1ccccn1	6.45%
c1csc(CN2Cc3nccn3CC(Cn3cncn3)C2)n1 (stereo not given)	-9.35%
Cc1ccccc1CN1C[C@H]2CC[C@@H](C1)N(CC1CCC1)C2=O	4.86%
O=C(c1cnccn1)N1C[C@H]2CC[C@@H](C1)N(C(=O)Cc1ccsc1)C2	-13.3%
COc1ccc(-n2cc3nc(N)[nH]cc-3c2=O)cc1	6.25%
Cc1cc(C(=O)NC2CCC3(CCC(=O)N3C)CC2)no1 (stereo not given)	-0.361%
